Screens: PubChem BioAssay, The Scripps Research Institute Molecular Screening Center
Rows were chosen to be rich in hits. Some 3.3% of all compounds tested hit in one or more screens of this group.
LEDGF integ inh – blockers of LEDGF/p75-dependent integrase strand transfer – biochemical, TR-FRET, high throughput, primary screen | HIV-1 integrase (with human LEDGF/p75) | TR-FRET IN-LEDGF/p75 DNA integration, Eu/Cy5 | inhibition, % at 3.7 µM | actives 0.64% (n = 370,000) | AID 743269, 2014;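 active means inhibition above the screen-wide mean plus 3 SD, cut at about 13% in these data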;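 further: signal is the Cy5 over europium emission ratio at 671 and 618 nm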
TDP2 absorb – human TDP2 enzyme inhibitors, primary screen, biochemical, epi absorbance, recombinant enzyme | actives 0.34% (n = 370,000) | Tyrosyl-DNA phosphodiesterase 2 (Homo sapiens), O95551 | T5PNP hydrolysis, p-nitrophenol absorbance 415 nm | inhibition, % at 12.8 µM | AID 720702, 2013;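 active means inhibition above the mean of all tested compounds plus 3 SD, set per campaign, cut at about 25% in these data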
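Assay system: Recombinant human TDP2 | Quantity: 120 nM TDP2 per well | Incubation: 2 h at 37 °C | Signal: Epi absorbance | Evaluation: Percent inhibition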
MBD2 inh – inhibitors of MBD2 binding to methylated DNA, primary screen, biochemical, TR-FRET, DNA-binding domain, human; inhibition, % at 4.4 µM; actives 0.31% (n = 370,000); MBD2 binding to methylated oligonucleotide; AID 686964, 2013; Methyl-CpG-binding domain protein 2 (Homo sapiens), Q9UBB5; in the data active means inhibition above about 13%
SIAE inh – human SIAE inhibitors, primary screen, biochemical, fluorescence polarization, FP-Rh probe, 1536-well HTS | SIAE FP-Rh probe binding | inhibition, % at 9.66 µM | actives 0.69% (n = 370,000);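 active means inhibition above a cutoff: mean of compounds within the control limits plus 3 SD of those, cut at about 17% in these data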
Target sequence (Q9HAT2 whole entry, looked up): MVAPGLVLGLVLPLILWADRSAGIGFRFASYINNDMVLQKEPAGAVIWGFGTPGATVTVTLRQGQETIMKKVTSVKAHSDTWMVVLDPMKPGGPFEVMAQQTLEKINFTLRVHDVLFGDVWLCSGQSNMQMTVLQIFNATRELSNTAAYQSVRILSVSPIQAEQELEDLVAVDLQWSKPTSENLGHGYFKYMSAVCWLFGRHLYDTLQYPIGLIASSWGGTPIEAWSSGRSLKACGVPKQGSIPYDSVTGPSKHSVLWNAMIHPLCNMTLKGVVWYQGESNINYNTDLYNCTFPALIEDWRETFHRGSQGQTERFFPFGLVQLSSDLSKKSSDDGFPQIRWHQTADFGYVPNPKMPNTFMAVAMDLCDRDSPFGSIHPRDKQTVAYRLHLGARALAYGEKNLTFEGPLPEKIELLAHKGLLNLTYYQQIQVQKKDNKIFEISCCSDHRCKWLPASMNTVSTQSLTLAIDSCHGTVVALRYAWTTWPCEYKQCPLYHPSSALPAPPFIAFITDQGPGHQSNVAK
UHRF1 MBD2 ctr – UHRF1 methylated DNA binding inhibitors, primary screen, counter-screen for MBD2 inhibitor project, biochemical, TR-FRET, human UHRF1, single concentration; UHRF1 binding to methylated oligo; inhibition, % at 4.4 µM; E3 ubiquitin-protein ligase UHRF1 (Homo sapiens), Q96T88; actives 0.75% (n = 370,000); in the data active means inhibition above about 21%;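 further: UHRF1 SRA domain binding a hemimethylated CpG hairpin DNA probe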
PRMT1 inh – PRMT1 methyltransferase inhibitors, primary screen, biochemical, fluorescence polarization | inhibition, % at 2.79 µM | recombinant PRMT1, activity-based probe fluorescence polarization | actives 1.3% (n = 370,000) | AID 652257, 2013 | Protein arginine N-methyltransferase 1 (Homo sapiens), Q99873;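 active means inhibition above about 21% made by adding two undisclosed values, limit read from the data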
PRMT1 inh conf – PRMT1 methyltransferase inhibitors, confirmation, biochemical, fluorescence polarization, triplicate | shares compounds with PRMT1 inh | AID 687036, 2013 | actives 42% (n = 3,300) | inhibition, % at 2.79 µM | recombinant His-PRMT1, activity-based probe fluorescence polarization;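 active means mean inhibition across replicates above the hit cutoff derived for the earlier primary screen, cut at about 22% in these data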
Of the large screens only hits and unclear results are named; the others gave an inactive call (follow-up assays come after a bar, where shown).

CCCN(CCC)Cc1cc(=O)oc2cc(C)c(C)cc12	none
CCOC(=O)c1c(-c2ccco2)csc1N	PRMT1 inh 25 | PRMT1 inh conf inactive
CCN(CC)C(=O)CC[C@H]1CC[C@]2(CCCN(S(=O)(=O)C3CCCCC3)C2)O1	none
O=[N+]([O-])c1c(Nc2ccccc2O)cc(Cl)c2nonc12	PRMT1 inh 59.6 | PRMT1 inh conf 52.7
O=C1CSC(=S)N1N=Cc1ccccc1O	PRMT1 inh 53 | PRMT1 inh conf 74
NC(=O)c1ccc(SCC(=O)OCC(=O)NCc2ccco2)c([N+](=O)[O-])c1	PRMT1 inh 26.1 | PRMT1 inh conf inactive
C[C@H]1COc2cc(Br)ccc2S(=O)(=O)N1Cc1cn(CCC2OCCO2)nn1	none
O=[N+]([O-])c1c(NCCCO)cc(Sc2ccc(Cl)cc2)c2nonc12	none
COC(=O)[C@]12C[C@H](CC(=O)NCCCCc3ccccc3)C(=O)N(Cc3cccc4ccccc34)C1=C[C@H](C(C)C)O[C@@H]2C1CC1	none
O=C(C1CCN(C2CC(=O)N(c3ccc(Cl)cc3)C2=O)CC1)N1CCOCC1 (stereo not given)	PRMT1 inh 27 | PRMT1 inh conf inactive
O=S1(=O)c2c(cccc2N2CCSCC2)Oc2ccccc2CN1Cc1cn(Cc2ccc(Cl)cc2)nn1	none
CCOC(=O)C1CCCN(C2CC(=O)N(c3ccc(C)cc3)C2=O)C1 (stereo not given)	none
COc1ccc2c(c1)Sc1ccc(Cl)cc1N2	none
COc1ccc(S[C@]2(C(=O)N3CCN(C(C)=O)CC3)CC(=O)N(C(=O)/C=C/c3ccccc3)[C@@H]2c2ccc(OC)cc2)cc1	none
COC(=O)c1cc(-c2cc3ccccc3s2)c(=O)n2c1CCC2	none
Cc1ccc2cc(CN(C(=O)c3ccco3)c3ccccc3)c(=O)[nH]c2c1	PRMT1 inh 53 | PRMT1 inh conf inactive
Oc1ccc(Nc2ccnc3cc(Cl)ccc23)cc1	none
C[C@H]1[C@H](N(Cc2ccccc2)Cc2ccccc2)CC[C@@]23CCCN2C(=O)CCC[C@@H]13	none
CCCCCCC(=O)N(O)C1CC(=O)N(c2ccc(Br)cc2)C1=O (stereo not given)	PRMT1 inh 42 | PRMT1 inh conf 73
CCc1ccc(-n2cc(-c3ccc([N+](=O)[O-])cc3)[nH]c2=S)cc1	none
O=C(O)c1ccccc1NC(=S)NC(=O)c1sc2ccccc2c1Cl	PRMT1 inh 32 | PRMT1 inh conf 32
NC(=O)c1ccc(-n2c(CCC(=O)O)ccc2-c2cccs2)cc1	PRMT1 inh 45 | PRMT1 inh conf inactive
CCCc1cc(=O)[nH]c2nnc(SCC(=O)Nc3ccc(NC(C)=O)cc3)n12	none
CCOC(=O)CC(=O)CSc1ncnc2c1nnn2-c1ccc(F)cc1	PRMT1 inh 51 | PRMT1 inh conf 92
CCOc1ccc(C(=O)CC(Sc2ccc(C)cc2)C(=O)O)cc1 (stereo not given)	PRMT1 inh 29 | PRMT1 inh conf 54
O=C1CC(N2CCC(O)(c3ccc(Br)cc3)CC2)C(=O)N1c1ccc(Cl)cc1 (stereo not given)	PRMT1 inh 33 | PRMT1 inh conf inactive
O=C(C1CCN(C2CC(=O)N(c3cccc(Cl)c3)C2=O)CC1)N1CCCC1 (stereo not given)	PRMT1 inh 30 | PRMT1 inh conf inactive
CCCCCNC(=O)C(c1ccc(OC)cc1)n1c(=O)c(-c2ccco2)nc2ccccc21 (stereo not given)	PRMT1 inh 28 | PRMT1 inh conf inactive
CC(=O)C1=C(S(=O)(=O)c2ccc(C)cc2)CS(=O)(=O)C1	PRMT1 inh 76 | PRMT1 inh conf 89
Cc1ccc(NS(=O)(=O)c2ccc3c(c2)n(C)c(=O)n3C)cc1C	PRMT1 inh 25 | PRMT1 inh conf inactive
COc1cc(/C=C2/SC(=S)N(CC(=O)O)C2=O)ccc1OC(=O)c1cccs1	none
CC(=O)c1ccc(-n2c(CCC(=O)O)ccc2-c2cccs2)cc1	PRMT1 inh 63 | PRMT1 inh conf inactive
Cc1ccc(CNC(=O)CSc2c3c(nc4cc(Cl)ccc24)CCCC3)o1	PRMT1 inh 60 | PRMT1 inh conf inactive
COc1ccc(N2C(=O)CC(Sc3n[nH]c(-c4cccc(C)c4)n3)C2=O)cc1 (stereo not given)	PRMT1 inh 44 | PRMT1 inh conf 60
Nc1nc(SCC(=O)c2cc3ccccc3o2)n[nH]1	PRMT1 inh 71 | PRMT1 inh conf inactive
CC(Sc1nnc(C2CC2)n1C1CC1)C(=O)Nc1cccc(S(=O)(=O)N(C)C)c1 (stereo not given)	PRMT1 inh 36.9 | PRMT1 inh conf inactive
COc1cc(CNc2ccc3[nH]c(=O)[nH]c3c2)ccc1OCc1ccccc1F	PRMT1 inh 29 | PRMT1 inh conf inactive
Cc1ncc(C[n+]2csc(CCO)c2C)c(N)n1	none
O=C(Nc1ccccc1C(F)(F)F)OCCCN1CCC2(CCC(c3ccccc3)CC2)C1=O (stereo not given)	none
COC(=O)C1=C(C)N(C)C(C)=C(C(=O)OC)C1c1ccc(Cl)cc1	none
C=CCOc1c(Br)cc(CNc2ccc3[nH]c(=O)[nH]c3c2)cc1OCC	PRMT1 inh 30 | PRMT1 inh conf inactive
C(=Cc1c[nH]c2ccccc12)c1nccc2ccccc12	PRMT1 inh 52 | PRMT1 inh conf inactive
COC(=O)C(Cc1c[nH]c2ccccc12)NC(=O)c1ccc2nc[nH]c2c1 (stereo not given)	none
CCOC(=O)c1oc2cccc(O)c2c1C	none
CN1C(=O)C[C@@](C#N)(C(=O)NCc2ccccc2)[C@H]1c1ccccc1	none
O=C(N=C1N(Cc2ccccc2)[C@@H](Cc2ccccc2)[C@]2(C=C3CCCCC3n3c(=O)n(-c4ccccc4)c(=O)n32)N1C(=O)OCc1ccccc1)c1ccccc1 (stereo not given in full)	none
CCCC(=O)OC12CCCN(C1)/C(=C/c1ccc(OC)cc1)C2 (stereo not given)	none
Cc1ccc(S(=O)(=O)N2CCN(C(=O)c3cccc(-n4cccc4)c3)CC2)cc1	none
